{"data": "Measurements gathered from unrelated publications", "organism": "Staphylococcus epidermidis", "note": "Lines come from different studies, so protocols differ."}
{"Structure (SMILES)": "O=[N+]([O-])c1ccc(-c2nc3cccc(O)c3[nH]2)o1", "test": "microbial killing", "measurement": "MBC", "value": "1 µg/mL"}
{"Structure (SMILES)": "CC(C)Oc1c(NC(=O)c2ccc(NC(=O)c3ccc(NC(=O)[C@H](CC(N)=O)NC(=O)c4ccc(NC(=O)c5ccc(C#N)cn5)cc4)cc3)c(OC(C)C)c2O)ccc(C(=O)O)c1O", "test": "microbial growth", "system": "DSM28765", "measurement": "MIC", "value": "≤ 0.03 µg/mL"}
{"Structure (SMILES)": "COc1cccc(OC)c1C(=O)N[C@@H]1C(=O)N2[C@@H]1SC(C)(C)[C@@H]2C(=O)O", "test": "microbial growth, broth dilution", "system": "12228", "measurement": "MIC", "value": "3.13 µM"}
{"Structure (SMILES)": "CC(C)Oc1c(NC(=O)c2ccc(NC(=O)[C@H](CC(N)=O)NC(=O)c3ccc(NC(=O)c4ccc(C#N)cc4)cc3)cc2)ccc(C(=O)Nc2ccc(C(=O)O)cc2)c1O", "test": "microbial growth", "system": "DSM28765", "measurement": "MIC", "value": "≤ 0.03 µg/mL"}
{"Structure (SMILES)": "N#CC(=Cc1cn(-c2ccccc2)nc1-c1ccccc1)C1=NC(=O)CS1", "test": "microbial killing, broth dilution", "measurement": "MBC", "value": "0.5 µg/mL"}
{"Structure (SMILES)": "O=C1NC(=S)S/C1=C\\c1ccc(-c2ccc(N(c3ccccc3)c3ccccc3)cc2)c2ccccc12", "test": "microbial killing, broth dilution", "system": "ATCC12228", "measurement": "MBC", "value": "> 1000 µg/mL"}
{"Structure (SMILES)": "N#CC(=Cc1ccccc1O)C1=NC(=O)C(=Cc2cn(-c3ccccc3)nc2-c2ccccc2)S1", "test": "microbial killing, broth dilution", "measurement": "MBC", "value": "0.25 µg/mL"}
{"Structure (SMILES)": "O=C(O)CN1C(=O)/C(=C/c2ccc(-c3ccc(N(c4ccccc4)c4ccccc4)cc3)c3ccccc23)NC1=S", "test": "microbial growth, broth dilution", "system": "ATCC12228", "measurement": "MIC", "value": "> 1000 µg/mL"}
{"Structure (SMILES)": "C/C(=C\\c1ccc(O)cc1)C(=O)Nc1ccc(C(=O)N[C@@H](CC(N)=O)C(=O)Nc2ccc(C(=O)Nc3ccc(C(=O)Nc4ccc(C(=O)O)cc4)c(O)c3OC(C)C)cc2)cc1", "test": "microbial growth", "system": "DSM28765", "measurement": "MIC", "value": "0.25 µg/mL"}
{"Structure (SMILES)": "O=C(O)CN1C(=O)/C(=C/c2c3ccccc3c(-c3ccc(N(c4ccccc4)c4ccccc4)cc3)c3ccccc23)SC1=S", "test": "microbial killing, broth dilution", "system": "ATCC12228", "measurement": "MBC", "value": "> 1000 µg/mL"}
{"Structure (SMILES)": "C/C(=C\\c1ccc(C#N)cc1)C(=O)Nc1ccc(C(=O)N[C@@H](CC(N)=O)C(=O)Nc2ccc(C(=O)Nc3ccc(C(=O)Nc4ccc(C(=O)O)cc4)c(O)c3OC(C)C)cc2)cc1", "test": "microbial growth", "system": "DSM28765", "measurement": "MIC", "value": "≤ 0.03 µg/mL"}
{"Structure (SMILES)": "O=C1NC(=S)N/C1=C\\c1ccc(-c2ccc(N(c3ccccc3)c3ccccc3)cc2)c2ccccc12", "test": "microbial growth, broth dilution", "system": "ATCC12228", "measurement": "MIC", "value": "> 1000 µg/mL"}
{"Structure (SMILES)": "O=S(=O)(O)c1cc(O)c(N=Nc2ccc3ccccc3c2O)c2ccccc12", "test": "microbial growth, broth dilution", "setting": "24 h", "measurement": "MIC50", "value": "63 µM"}
